Assay results collected from several papers.
Each line is one published result; the experiments were not run side by side.
Target: Ephrin type-A receptor 3 (EPHA3, Homo sapiens, UniProt P29320)
One construct used (P29320 1-983): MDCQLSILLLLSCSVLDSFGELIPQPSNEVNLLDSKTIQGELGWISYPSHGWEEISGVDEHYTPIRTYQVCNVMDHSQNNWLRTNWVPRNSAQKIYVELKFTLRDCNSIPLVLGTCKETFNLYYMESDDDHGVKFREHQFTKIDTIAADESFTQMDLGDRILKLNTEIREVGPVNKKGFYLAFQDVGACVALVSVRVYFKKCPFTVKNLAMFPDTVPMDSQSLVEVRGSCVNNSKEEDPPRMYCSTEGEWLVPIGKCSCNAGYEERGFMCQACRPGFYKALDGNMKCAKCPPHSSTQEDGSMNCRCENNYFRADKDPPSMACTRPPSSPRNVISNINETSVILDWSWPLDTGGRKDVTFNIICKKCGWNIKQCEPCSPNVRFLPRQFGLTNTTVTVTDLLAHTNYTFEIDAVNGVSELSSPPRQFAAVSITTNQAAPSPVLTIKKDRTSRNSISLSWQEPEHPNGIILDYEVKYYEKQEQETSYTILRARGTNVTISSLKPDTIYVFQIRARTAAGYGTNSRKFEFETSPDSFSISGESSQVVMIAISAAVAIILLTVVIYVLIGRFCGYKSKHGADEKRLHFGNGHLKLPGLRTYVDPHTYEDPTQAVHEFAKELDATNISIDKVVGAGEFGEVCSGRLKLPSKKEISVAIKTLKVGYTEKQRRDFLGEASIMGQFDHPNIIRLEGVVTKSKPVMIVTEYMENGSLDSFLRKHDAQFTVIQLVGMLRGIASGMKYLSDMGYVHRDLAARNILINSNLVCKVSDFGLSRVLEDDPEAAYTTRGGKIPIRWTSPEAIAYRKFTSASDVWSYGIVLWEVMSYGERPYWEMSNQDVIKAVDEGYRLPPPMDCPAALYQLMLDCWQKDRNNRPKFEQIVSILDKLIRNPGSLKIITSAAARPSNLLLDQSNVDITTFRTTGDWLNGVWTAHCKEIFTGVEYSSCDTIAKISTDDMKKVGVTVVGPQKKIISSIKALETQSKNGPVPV

Compound	test	setting	measurement	value
COc1cc(Cl)c(C(=O)N[C@@H](CN[C@H]2CC[C@@H](N)CC2)Cc2ccc(C#N)cc2)cc1-c1ccc(CN[C@H](C)c2ccc(C)cc2)o1	enzyme activity, inhibitor	1 µM	remaining activity	69%
CSc1nc(C)c(-c2ccnc(Nc3ccc(N4CCOCC4)cc3)c2)[nH]1	cell-free assay, inhibitor	10 µM	inhibition	-6.3%
O=C(NC[C@@H]1[C@H]2CN(C(=O)OCc3cc(C(F)(F)F)cc(C(F)(F)F)c3)C[C@@H]12)c1ccc2[nH]nnc2c1	cell-free assay, competition with immobilised ligand	1 µM	remaining binding	100%
CNC(=O)c1cc(Oc2ccc(NC(=O)Nc3ccc(Cl)c(C(F)(F)F)c3)cc2)ccn1	enzyme activity, inhibitor	10 µM	inhibition	95%
C#Cc1cccc(Nc2ncnc3cc(OCCOC)c(OCCOC)cc23)c1	cell-free assay	0.5 µM	remaining signal	93.2%
CN(C)C1CCN(CC#Cc2nn(C3CCCC3)c3nc(NCc4ccccc4)ncc23)C1 (stereo not drawn)	enzyme activity, inhibitor, FRET	10 µM	inhibition	-3%
CCN(CC)CCNC(=O)c1c(C)[nH]c(/C=C2\C(=O)Nc3ccc(F)cc32)c1C	cell-free assay	0.5 µM	remaining signal	84%
Cc1cnc(NC2CCOCC2)nc1-n1cnc(C(=O)NC(CN)c2cc(F)cc(Cl)c2)c1 (stereo not drawn)	enzyme activity, inhibitor, radiometric	1 µM	remaining activity	123%
CCN(CC)c1ccc(C2=NNC(=O)CC2C)cc1[N+](=O)[O-] (stereo not drawn)	enzyme activity, inhibitor	10 µM	remaining activity	100%
Cc1nc(N2CC[C@@H](O)C2)ncc1-c1cc(C(F)(F)F)cc2[nH]ncc12	cell-free assay, competition with immobilised ligand	1 µM	remaining binding	94%
Cc1ccc(Nc2nccc(N(C)c3ccc4c(C)n(C)nc4c3)n2)cc1S(N)(=O)=O	enzyme activity, inhibitor	0.3 µM	inhibition	2%
CCOCCn1cc(C(=O)Nc2ccc(-n3nc(-c4cccnc4)cc3C(F)(F)F)cn2)ccc1=O	cell-free assay, competition with immobilised ligand	1 µM	remaining binding	99%
CC(C)(C)c1nc2c(s1)c1nc(N)ncc1c1ccc(NS(=O)(=O)c3c(F)cccc3F)c(F)c12	enzyme activity, inhibitor, radiometric	1 µM	remaining activity	92%
N#CCCc1ccc2c(c1)-c1[nH]c3ccc([N+](=O)[O-])cc3c1CC(=O)N2	cell-free assay	0.5 µM	remaining signal	93.9%
N#CC1(c2ccccn2)CCN(Cc2cc(C(=O)N3CCCC3)c(=O)n3ccccc23)CC1	cell-free assay, competition with immobilised ligand	1 µM	remaining binding	100%
